{"source": "ChEMBL document CHEMBL1671745", "about": "(Antimicrob Agents Chemother, 2010)", "key": {"Staphylococcus aureus [1]": {"test_system": "Staphylococcus aureus", "assay": "Antimicrobial activity against methicillin-resistant Staphylococcus aureus N315 assessed as inhibition of bacterial biofilm formation by CLSI broth microdilution method", "assay_type": "functional", "how_it_was_run": "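Biofilm MIC determined using the modified Calgary biofilm device method.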"}, "Staphylococcus aureus [2]": {"test_system": "Staphylococcus aureus", "assay": "Antimicrobial activity against methicillin-resistant Staphylococcus aureus N315 by CLSI broth microdilution method", "assay_type": "functional"}, "[3]": {"assay": "AUC (0 to 24 hrs) in Staphylococcus aureus in in vitro pharmacokinetic/pharmacodynamic model at 600 mg every 24 hrs", "assay_type": "ADME, organism-based", "design": "dose 600 mg, time < 24 hr"}, "Staphylococcus aureus [4]": {"test_system": "Staphylococcus aureus", "assay": "fCmax in Staphylococcus aureus in in vitro pharmacokinetic/pharmacodynamic model at 600 mg every 24 hrs", "assay_type": "ADME, organism-based"}, "Staphylococcus aureus [5]": {"test_system": "Staphylococcus aureus", "assay": "Bactericidal activity against Staphylococcus aureus in in vitro pharmacokinetic/pharmacodynamic model assessed as decrease in biofilm bacterial count at 400 mg every 24 hrs", "assay_type": "functional", "how_it_was_run": "(§1)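 MSSA SH1000 or MRSA N315 biofilm was conditioned for 40 h (24 h batch in 1% glucose TSB at 37°C, then 16 h flow in 10% glucose TSB) on polystyrene coupons. Simulated regimens ran 72 h in SMHB, duplicate models. Three coupons per time point (0–72 h) were saline-washed, vortexed and sonicated, and drop-plated on TSA. Reduction is log10 CFU/ml versus start; ≥3-log10 counts as bactericidal.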"}, "Staphylococcus aureus [6]": {"test_system": "Staphylococcus aureus", "assay": "Bactericidal activity against Staphylococcus aureus in in vitro pharmacokinetic/pharmacodynamic model assessed as decrease in biofilm bacterial count at 400 mg every 24 hrs measured after 72 hrs", "assay_type": "functional", "how_it_was_run": "as §1"}, "[7]": {"assay": "AUC (0 to 24 hrs) in Staphylococcus aureus in in vitro pharmacokinetic/pharmacodynamic model at 400 mg every 24 hrs", "assay_type": "ADME, organism-based", "design": "time < 24 hr, dose 400 mg"}, "Staphylococcus aureus [8]": {"test_system": "Staphylococcus aureus", "assay": "Bactericidal activity against Staphylococcus aureus in in vitro pharmacokinetic/pharmacodynamic model assessed as decrease in planktonic cell count at 400 mg every 24 hrs measured after 72 hrs", "assay_type": "functional", "how_it_was_run": "(§2)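 Planktonic cells were sampled (≈1 ml) from the flow biofilm reactor at 0, 4, 8, 24, 32, 48, 56 and 72 h during simulated regimens in SMHB, with duplicate models. Samples were serially diluted or vacuum-filtered against carryover, spiral-plated on TSA, and grown 24 h at 37°C; detection limit 1–2 log10 CFU/ml. Bactericidal means a ≥3-log10 CFU/ml fall from the starting inoculum.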"}, "Staphylococcus aureus [9]": {"test_system": "Staphylococcus aureus", "assay": "fCmax in Staphylococcus aureus in in vitro pharmacokinetic/pharmacodynamic model at 400 mg every 24 hrs", "assay_type": "ADME, organism-based"}, "Staphylococcus aureus [10]": {"test_system": "Staphylococcus aureus", "assay": "Bactericidal activity against Staphylococcus aureus in in vitro pharmacokinetic/pharmacodynamic model assessed as decrease in planktonic cell count at 400 mg every 24 hrs", "assay_type": "functional", "how_it_was_run": "as §2"}, "[11]": {"assay": "Half life in Staphylococcus aureus in in vitro pharmacokinetic/pharmacodynamic model", "assay_type": "ADME, organism-based", "how_it_was_run": "(§3)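 Biofilm reactor with polystyrene coupons, simulating human free-drug profiles in supplemented Mueller-Hinton broth (calcium 25 μg/ml, magnesium 12.5 μg/ml) after a 40-h biofilm conditioning phase. Vancomycin was measured by fluorescence polarization immunoassay (lower limit 2 μg/ml). […] Half-life, AUC and peak were derived by the trapezoidal method.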"}, "[12]": {"assay": "AUC (0 to 24 hrs) in Staphylococcus aureus in in vitro pharmacokinetic/pharmacodynamic model", "assay_type": "ADME, organism-based", "design": "time < 24 hr", "how_it_was_run": "as §3"}, "Staphylococcus aureus [13]": {"test_system": "Staphylococcus aureus", "assay": "fCmax in Staphylococcus aureus in in vitro pharmacokinetic/pharmacodynamic model", "assay_type": "ADME, organism-based", "how_it_was_run": "as §3"}, "[14]": {"assay": "Half life in Staphylococcus aureus in in vitro pharmacokinetic/pharmacodynamic model at 10 mg/kg every 24 hrs", "assay_type": "ADME, organism-based", "design": "dose 10 mg/kg", "how_it_was_run": "as §3"}, "[15]": {"assay": "AUC (0 to 24 hrs) in Staphylococcus aureus in in vitro pharmacokinetic/pharmacodynamic model at 10 mg/kg every 24 hrs", "assay_type": "ADME, organism-based", "design": "time < 24 hr, dose 10 mg/kg", "how_it_was_run": "as §3"}, "Staphylococcus aureus [16]": {"test_system": "Staphylococcus aureus", "assay": "Bactericidal activity against methicillin-resistant Staphylococcus aureus N315 in in vitro pharmacokinetic/pharmacodynamic model assessed as decrease in biofilm bacterial count at 10 mg/kg every 24 hrs measured after 72 hrs", "assay_type": "functional", "how_it_was_run": "(§4)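 Biofilm reactor with polystyrene coupons. Conditioning: 24 h at 37°C in TSB with 1% glucose, then 16 h continuous flow of TSB with 10% glucose (30-min residence time). […] Coupons (biofilm cells, recovered by vortex/sonication) and medium (planktonic cells) sampled 0–72 h and plated on TSA. Limit of detection 2 log10 CFU/ml, extended to 1 by filtration. Duplicate models.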"}, "Staphylococcus aureus [17]": {"test_system": "Staphylococcus aureus", "assay": "Bactericidal activity against Staphylococcus aureus in in vitro pharmacokinetic/pharmacodynamic model assessed as decrease in biofilm bacterial count at 10 mg/kg every 24 hrs", "assay_type": "functional", "how_it_was_run": "as §1"}, "Staphylococcus aureus [18]": {"test_system": "Staphylococcus aureus", "assay": "fCmax in Staphylococcus aureus in in vitro pharmacokinetic/pharmacodynamic model at 10 mg/kg every 24 hrs", "assay_type": "ADME, organism-based", "design": "dose 10 mg/kg", "how_it_was_run": "as §3"}, "Staphylococcus aureus [19]": {"test_system": "Staphylococcus aureus", "assay": "Bactericidal activity against methicillin-resistant Staphylococcus aureus N315 planktonic cell in in vitro pharmacokinetic/pharmacodynamic model assessed as decrease in bacterial count at 10 mg/kg every 24 hrs", "assay_type": "functional, organism-based", "design": "dose 10 mg/kg", "how_it_was_run": "as §4"}, "Staphylococcus aureus [20]": {"test_system": "Staphylococcus aureus", "assay": "Bactericidal activity against methicillin-resistant Staphylococcus aureus N315 in in vitro pharmacokinetic/pharmacodynamic model assessed as decrease in planktonic cell count at 10 mg/kg every 24 hrs measured after 48 hrs", "assay_type": "functional, organism-based", "design": "dose 10 mg/kg", "how_it_was_run": "as §4"}, "Staphylococcus aureus [21]": {"test_system": "Staphylococcus aureus", "assay": "Bactericidal activity against methicillin-resistant Staphylococcus aureus N315 planktonic cell in in vitro pharmacokinetic/pharmacodynamic model assessed as decrease in bacterial count at 10 mg/kg every 24 hrs measured after 72 hrs", "assay_type": "functional", "how_it_was_run": "as §4"}, "Staphylococcus aureus [22]": {"test_system": "Staphylococcus aureus", "assay": "Bactericidal activity against Staphylococcus aureus in in vitro pharmacokinetic/pharmacodynamic model assessed as decrease in planktonic cell count at 10 mg/kg every 24 hrs", "assay_type": "functional", "how_it_was_run": "as §2"}, "Staphylococcus aureus [23]": {"test_system": "Staphylococcus aureus", "assay": "Antimicrobial activity against methicillin-susceptible Staphylococcus aureus SH1000 by CLSI broth microdilution method", "assay_type": "functional"}, "Staphylococcus aureus [24]": {"test_system": "Staphylococcus aureus", "assay": "Antimicrobial activity against methicillin-susceptible Staphylococcus aureus SH1000 assessed as inhibition of bacterial biofilm formation by CLSI broth microdilution method", "assay_type": "functional"}, "[25]": {"assay": "Half life in Staphylococcus aureus in in vitro pharmacokinetic/pharmacodynamic model at 250 mg every 12 hrs", "assay_type": "ADME, organism-based"}, "[26]": {"assay": "AUC (0 to 24 hrs) in Staphylococcus aureus in in vitro pharmacokinetic/pharmacodynamic model at 250 mg every 12 hrs", "assay_type": "ADME, organism-based", "design": "dose 250 mg, time < 24 hr"}, "Staphylococcus aureus [27]": {"test_system": "Staphylococcus aureus", "assay": "fCmax in Staphylococcus aureus in in vitro pharmacokinetic/pharmacodynamic model at 250 mg every 12 hrs", "assay_type": "ADME, organism-based"}}, "note": "Calls of active or inactive are those of the source. The calls are words filed in the database; no cut-off is given here.", "data": [{"smiles": "CO[C@H]1/C=C/O[C@@]2(C)Oc3c(C)c(O)c4c(O)c(c(/C=N/N5CCN(C)CC5)c(O)c4c3C2=O)NC(=O)/C(C)=C\\C=C\\[C@H](C)[C@H](O)[C@@H](C)[C@@H](O)[C@@H](C)[C@H](OC(C)=O)[C@@H]1C", "note": "[RIFAMPIN]", "values": [{"measurement": "MBIC", "setting": "Staphylococcus aureus [1]", "value": "<0.0625", "unit": "µg/mL"}, {"measurement": "MIC", "setting": "Staphylococcus aureus [2]", "value": "< 0.0625", "unit": "µg/mL"}, {"measurement": "AUC at 24 h", "setting": "[3]", "value": 19600, "unit": "ng·h/mL"}, {"measurement": "fCmax", "setting": "Staphylococcus aureus [4]", "value": 3.82, "unit": "µg/mL"}]}, {"smiles": "COc1c(N2C[C@@H]3CCCN[C@@H]3C2)c(F)cc2c(=O)c(C(=O)O)cn(C3CC3)c12", "note": "[MOXIFLOXACIN]", "values": [{"measurement": "log10CFU/ml", "setting": "Staphylococcus aureus [5]", "value": 2.38}, {"measurement": "log10CFU/ml", "setting": "Staphylococcus aureus [6]", "value": 4.06}, {"measurement": "AUC at 24 h", "setting": "[7]", "value": 44200, "unit": "ng·h/mL"}, {"measurement": "log10CFU/ml", "setting": "Staphylococcus aureus [8]", "value": 4.04}, {"measurement": "fCmax", "setting": "Staphylococcus aureus [9]", "value": 2.52, "unit": "µg/mL"}, {"measurement": "log10CFU/ml", "setting": "Staphylococcus aureus [10]", "value": 2.33}]}, {"smiles": "CN[C@H](CC(C)C)C(=O)N[C@H]1C(=O)N[C@@H](CC(N)=O)C(=O)N[C@H]2C(=O)N[C@H]3C(=O)N[C@H](C(=O)N[C@H](C(=O)O)c4cc(O)cc(O)c4-c4cc3ccc4O)[C@H](O)c3ccc(c(Cl)c3)Oc3cc2cc(c3O[C@@H]2O[C@H](CO)[C@@H](O)[C@H](O)[C@H]2O[C@H]2C[C@](C)(N)[C@H](O)[C@H](C)O2)Oc2ccc(cc2Cl)[C@H]1O", "note": "[VANCOMYCIN]", "values": [{"measurement": "half-life", "setting": "[11]", "value": 5.91, "unit": "h"}, {"measurement": "AUC(0-t) at 24 h", "setting": "[12]", "value": 193000, "unit": "ng·h/mL"}, {"measurement": "MBIC", "setting": "Staphylococcus aureus [1]", "value": 2, "unit": "µg/mL"}, {"measurement": "MIC", "setting": "Staphylococcus aureus [2]", "value": 0.25, "unit": "µg/mL"}, {"measurement": "fCmax", "setting": "Staphylococcus aureus [13]", "value": 22.6, "unit": "µg/mL"}]}, {"smiles": "CCCCCCCCCC(=O)N[C@@H](Cc1c[nH]c2ccccc12)C(=O)N[C@H](CC(N)=O)C(=O)N[C@@H](CC(=O)O)C(=O)N[C@@H]1C(=O)NCC(=O)N[C@@H](CCCN)C(=O)N[C@@H](CC(=O)O)C(=O)N[C@H](C)C(=O)N[C@@H](CC(=O)O)C(=O)NCC(=O)N[C@H](CO)C(=O)N[C@@H]([C@H](C)CC(=O)O)C(=O)N[C@@H](CC(=O)c2ccccc2N)C(=O)O[C@@H]1C", "values": [{"measurement": "half-life", "setting": "[14]", "value": 8.21, "unit": "h"}, {"measurement": "AUC at 24 h", "setting": "[15]", "value": 200000, "unit": "ng·h/mL"}, {"measurement": "log10CFU/ml", "setting": "Staphylococcus aureus [16]", "value": 2.73}, {"measurement": "log10CFU/ml", "setting": "Staphylococcus aureus [17]", "value": 2.83}, {"measurement": "fCmax", "setting": "Staphylococcus aureus [18]", "value": 11.79, "unit": "µg/mL"}, {"measurement": "Activity", "setting": "Staphylococcus aureus [19]", "value": "Active"}, {"measurement": "Activity", "setting": "Staphylococcus aureus [20]", "value": "inactive"}, {"measurement": "log10CFU/ml", "setting": "Staphylococcus aureus [21]", "value": 2.78}, {"measurement": "MIC", "setting": "Staphylococcus aureus [2]", "value": 0.125, "unit": "µg/mL"}, {"measurement": "log10CFU/ml", "setting": "Staphylococcus aureus [22]", "value": 2.2}, {"measurement": "MIC", "setting": "Staphylococcus aureus [23]", "value": 0.125, "unit": "µg/mL"}, {"measurement": "MBIC", "setting": "Staphylococcus aureus [24]", "value": 2, "unit": "µg/mL"}]}, {"smiles": "CC[C@H]1OC(=O)[C@H](C)[C@@H](O[C@H]2C[C@@](C)(OC)[C@@H](O)[C@H](C)O2)[C@H](C)[C@@H](O[C@@H]2O[C@H](C)C[C@H](N(C)C)[C@H]2O)[C@](C)(OC)C[C@@H](C)C(=O)[C@H](C)[C@@H](O)[C@]1(C)O", "note": "[CLARITHROMYCIN]", "values": [{"measurement": "half-life", "setting": "[25]", "value": 3.91, "unit": "h"}, {"measurement": "AUC at 24 h", "setting": "[26]", "value": 6530, "unit": "ng·h/mL"}, {"measurement": "fCmax", "setting": "Staphylococcus aureus [27]", "value": 1.15, "unit": "µg/mL"}, {"measurement": "MIC", "setting": "Staphylococcus aureus [23]", "value": "> 128", "unit": "µg/mL"}, {"measurement": "MBIC", "setting": "Staphylococcus aureus [24]", "value": ">128", "unit": "µg/mL"}]}]}
